Among the data in ChEMBL document CHEMBL4513216, “Probing the Open Global Health Chemical Diversity Library for Multistage-Active Starting Points for Next-Generation Antimalarials” (ACS Infect Dis, 2020) are cytotoxicity values, retold here.

This data set can be described thus: Toxicity liver stage against HepG2, at 10uM. More on the design: test concentration 10 uM, cell line HepG2-A16-CD81EGFP. It is filed as cell-based. Particulars: human, HepG2-A16-CD81EGFP cells; read-out: INHIBITION
An outline of the steps: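 Uninfected HepG2-A16-CD81EGFP cells, 3 × 10^3 per well, 1536-well, plated on prespotted compound at 10 μM final, parasite-free screening media added to match infected plates; puromycin 10 μM positive, DMSO 0.5% negative; run in parallel with 48 h PbLuc assay at 37 °C, 5% CO2; viability by CellTiter-Glo luminescence, normalized to controls.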
`COc1cccc2c3c(c(=O)[nH]c12)CCC(C)(C)O3`: the cytotoxicity at 10 µM is -1.43%.
The value for `CC(C)CNC[C@H]1COCc2nc3cccnc3n21` was -4.48%.
For `c1ccc(Cc2nnc([C@H]3CCN(C4CCCCC4)C3)o2)cc1`, the cytotoxicity at 10 µM was -1.14%.
As to `CC(C)N1CCN2C(=O)N(C3CCCCC3)C[C@H]2C1`, the cytotoxicity at 10 µM worked out at 1.2%.
As for `CCCn1nnc(NCc2ccccc2OCc2ccc(Cl)cc2)n1`, the cytotoxicity at 10 µM was found to be 2.76%.
For the compound `Cc1csc(NC(=O)c2ccc(NC(=O)N3CCOCC3)cc2)n1`, the cytotoxicity at 10 µM was 1.11%.
Take `COCc1nn(CC2CC2)c2c1CN(C(=O)c1ccno1)CC2`: the cytotoxicity at 10 µM was found to be 10.4%.
For `O=C(c1ccncc1)N1CCc2onc(CN3CCCC3)c2C1`, the cytotoxicity at 10 µM is -3.7%.
For the compound `Cn1cc(CN2CCc3c(COCc4ccncc4)cncc3C2)cn1`, the cytotoxicity at 10 µM is -2.37%.
In the case of `COc1ccc(CN2C[C@@H]3CN(C(=O)c4ccsc4)C[C@@H]3C2=O)cc1`, the cytotoxicity at 10 µM was -3.7%.
Turning to `O=C(c1ncccn1)N1C[C@@H]2COC[C@]2(c2nnc(C3CC3)o2)C1`, the cytotoxicity at 10 µM was -1.31%.
Turning to `CO[C@H]1CN(C(=O)c2ccc(C)o2)[C@@H]2CCCO[C@H]12`, the cytotoxicity at 10 µM was -153%.
Regarding `CC(C)[C@H](NC(=O)NC1CCS(=O)(=O)C1)C(=O)Nc1cccnc1` (some centres not stated), the cytotoxicity at 10 µM came to 6.85%.
Consider `O=C(c1ccc[nH]1)N1C[C@H](OCc2cccnc2)[C@H]2COC[C@H]21`, for which the cytotoxicity at 10 µM was -10.4%.
As for `CC(=O)c1ccc(NC(=O)C(C)Cn2cc(Br)cn2)cc1` (configuration not stated), the cytotoxicity at 10 µM was 0.88%.
Consider `COc1c(Br)c(C(=O)NC2CCCCC2)nn1C`, for which the cytotoxicity at 10 µM came to 6.94%.
On to `CN(C)CC1(O)CCN(C(=O)Cc2ccc3ccccc3c2)C1` (configuration not stated), for which the cytotoxicity at 10 µM is -6.77%.
As for `COCCC(=O)N1CCC(c2ccc3c(NC(C)C)n[nH]c3n2)C1` (configuration not stated), the cytotoxicity at 10 µM stood at 0.691%.
In the case of `Cc1cc(C)nc(C2CCN(C3CCCCC3)C2)n1` (configuration not stated), the cytotoxicity at 10 µM amounted to 7.33%.
The value for `CN(C)C(=O)c1c[nH]nc1C1CCN(S(=O)(=O)c2ccccc2)CC1` was -0.358%; that for `CNc1cccc(C2CCCN(C(=O)c3cnccn3)C2)n1` (configuration not stated) was -19.2%; that for `Cc1ccn(Cc2nc(C(C)OCC(C)C)no2)c(=O)c1` (configuration not stated) was 5.56%.
Take `CCNC(=O)CNC(=O)c1nc(C2CC2)n(-c2ccccc2Cl)n1`: the cytotoxicity at 10 µM is 5.91%.
For the compound `O=C(O)c1ccc(-c2cscn2)cc1`, the cytotoxicity at 10 µM came to 7.68%.
The value for `CC(C)(NCc1cccc(O)c1)c1ccc2c(c1)OCO2` was 5.12%; that for `CC(C)S(=O)(=O)CCN1CCN(C(C#N)c2ccccc2)CC1` (configuration not stated) was 0.401%; that for `CCc1ccc(CC)c(NCc2cnc(N3CCOCC3)nc2)c1` was 0.898%.
With `CCc1cnc(C(C)NC(=O)N2CCCN(CC(F)F)CC2)s1` (configuration not stated), the cytotoxicity at 10 µM is -0.423%.
Consider `Cc1cc(C(=O)N2CCNC(=O)CC2)c(C)n1CC(F)(F)F`, for which the cytotoxicity at 10 µM stood at 1.88%.
Turning to `CCn1cc(C(=O)NCC(C)(CC)N2CCOCC2)c2ccccc21` (configuration not stated), the cytotoxicity at 10 µM was determined as 6.13%.
`Cc1ccc(CNC(=O)NC2CCC(O)CC2)c(N2CCCC2)c1` (configuration not stated): the cytotoxicity at 10 µM is -16.4%.
The value for `Cc1csc(CNC(=O)NC2CCCN(S(C)(=O)=O)C2)n1` (configuration not stated) was -6.3%.
For the compound `CN(C)c1ncccc1CNC(=O)c1csc(Br)c1`, the cytotoxicity at 10 µM was -1.35%.
As for `Cc1ccccc1C1(CNC(=O)N2CCC(CC(N)=O)CC2)CC1`, the cytotoxicity at 10 µM is 4.48%.
In the case of `O=C(Cn1cc(Cl)cn1)Nc1ccc2c(c1)OCO2`, the cytotoxicity at 10 µM is 4.57%.
The value for `Cc1cc(F)cc2c(N3CCS(=O)(=O)CC3)c(C#N)cnc12` was -16.7%.
The figure for `CCN1CCN(CC(O)c2ccc(Br)cc2)CC1` (configuration not stated) is -6.95%; for `Cc1cnn(C2CN(CC(=O)NCC3(c4ccccc4)CC3)C2)c1` it is -10.9%; for `COC(=O)CCNC(=O)c1ccc(NC(=O)N(C)CC(C)(C)C)cc1` it is 8.01%.
The figure for `Cc1nc(CN2CCN(C(=O)CCC(=O)c3ccccc3)CC2)no1` is 3.7%.
As to `O=C1CC2(CCCCC2)C(=O)N1CC(O)COCc1ccccc1F` (configuration not stated), the cytotoxicity at 10 µM was 0.611%.
For the compound `CC(C)c1nn(C)c(N(C)C)c1CNCC(O)COc1ccccc1` (configuration not stated), the cytotoxicity at 10 µM was determined as 0.142%.
Regarding `C=C(C)CN1CCCC(NS(C)(=O)=O)C1` (configuration not stated), the cytotoxicity at 10 µM worked out at 4.21%.
Take `Cc1cnn(CC2CCCN2C(=O)CCc2c(C)nc(C)[nH]c2=O)c1` (configuration not stated): the cytotoxicity at 10 µM is -2.79%.
With `CC(C)NC(=O)c1nnn(-c2ccc(F)cc2)c1C1CC1`, the cytotoxicity at 10 µM came out at 12.1%.
The figure for `Cc1ccc(N2CCCC(NC(=O)Cc3csc(C)n3)C2=O)cc1` (configuration not stated) is -1.31%.
As to `CCC(=O)N1CSCC1C(=O)Nc1ccccc1-c1cccs1` (configuration not stated), the cytotoxicity at 10 µM was -3.8%.
`NC(=O)C1CCCCN1C(=O)c1ccc(Br)s1` (configuration not stated): the cytotoxicity at 10 µM was -6.38%.
Regarding `OC1CCN(c2ccc(CNc3nc4ccccc4o3)cc2F)CC1`, the cytotoxicity at 10 µM is 0.833%.
For the compound `Cc1nc2ccc(C(=O)N(CCC#N)CCC#N)cc2nc1C`, the cytotoxicity at 10 µM was -12.8%.
For the compound `CC(C)C1CN(C(=O)c2ccn(C)c(=O)c2)c2ccccc2N1` (configuration not stated), the cytotoxicity at 10 µM is -6.01%.
On to `CCOc1ncccc1C(=O)N1CC=C(c2ccc(O)cc2)CC1`, for which the cytotoxicity at 10 µM is 8.02%.
The value for `CN1CC(C(=O)NC2(c3cccc(F)c3)CCOCC2)CC1=O` (configuration not stated) was 15.6%.
As to `CC(C)n1cc2cc(NC(=O)Cn3cnnn3)ccc2n1`, the cytotoxicity at 10 µM is -138%.
The value for `CC(C)CNC(=O)c1ccc(NC(=O)NC(C)C)cc1Cl` was 5.92%; that for `O=C1C(n2nnc(-c3ccsc3)n2)CCN1CC(F)(F)F` (configuration not stated) was 0.519%; that for `CS(=O)(=O)c1cccc(S(=O)(=O)NC(=O)CCC2CCCCC2)c1` was 0.848%.
The value for `Cc1cc(N2CCCC(OC(=O)CCc3cnn(C)c3)C2)nc(C)n1` (configuration not stated) was 0.127%.
The figure for `CCN(CC)c1ccc(CNC(=O)C2(C)CCOCC2)cc1F` is -4.08%; for `CCOC(CC)C(=O)NCCC(=O)N1CCN(c2ccccn2)CC1` (configuration not stated) it is -7.4%; for `O=C(NCCc1nnc2n1CCC2)NCC1(c2cccc(F)c2)CC1` it is -7.94%.
For the compound `CN(Cc1cncnc1)[C@H]1CN(C(=O)c2ccco2)[C@@H]2CCCO[C@@H]21`, the cytotoxicity at 10 µM was -101%.
In the case of `CCn1cc2c(n1)C(COC)CN(C(=O)CCOc1ccccc1)C2` (configuration not stated), the cytotoxicity at 10 µM is 0.234%.
The figure for `CCC[C@H]1CN(CCCO)C[C@@H]1NC(=O)Cn1cc(C)cn1` is 1.39%.
Take `CCc1nc(N)nc(N2CCCC3(CN(C)C(=O)O3)C2)c1C` (configuration not stated): the cytotoxicity at 10 µM is -138%.
The figure for `Cc1c(CNCC(C)Oc2cccnc2)c2ccccc2n1CC(N)=O` (configuration not stated) is -141%; for `Cc1cc(C)c2c(N(C)CC3CCOC3)ncnc2n1` (configuration not stated) it is -146%; for `O=C(NCC1=CCCCC1)C(c1cccnc1)N1CCCC1` (configuration not stated) it is -3.78%.
For `CN1CCC(N(CCc2ccccc2)C(=O)COCC2CCCO2)CC1` (configuration not stated), the cytotoxicity at 10 µM is -148%.
As to `COc1ccccc1CC(=O)N1CCC(OCc2cccnc2)CC1`, the cytotoxicity at 10 µM was determined as 4.87%.
Turning to `CC(=O)N[C@@H](C)C(=O)NCc1cccnc1Oc1ccccc1F`, the cytotoxicity at 10 µM was -3.53%.
For `COc1ccc(-c2noc(C3CC(C(C)C)=NO3)n2)cc1` (configuration not stated), the cytotoxicity at 10 µM is -6.64%.
Regarding `CC(C)c1ccn(C2(C(=O)O)CCN(c3ccncc3F)CC2)n1`, the cytotoxicity at 10 µM is -0.679%.
Regarding `c1ccc(-c2noc(CCNC3CCOC4(CCOCC4)C3)n2)nc1` (configuration not stated), the cytotoxicity at 10 µM was -6.5%.
The value for `CC(C)[C@H]1COC(=O)N1Cc1nnc(-c2ccccc2)o1` was 0.537%; that for `CCc1cnc(C)nc1NCCc1nc(N)cc(O)n1` was -0.264%.
The value for `Cc1nc(CNC(=O)CC2C(=O)NCCN2CCC(C)C)n[nH]1` (configuration not stated) was -4.44%; that for `Cc1nc(NCCC23CCCN2CCC3)cc(C2CCNCC2)n1` was 8.37%; that for `CCN1CC(C(=O)N2CCC(Oc3ccccc3C)CC2)CC1=O` (configuration not stated) was -12.1%.
Regarding `O=C(CCc1ccc(=O)[nH]n1)N1CCCC(COc2ccc(F)cc2)C1` (configuration not stated), the cytotoxicity at 10 µM is 1.9%.
The figure for `Cc1nn(C)c(C)c1C1CCCN1C(=O)CCNS(C)(=O)=O` (configuration not stated) is -26%; for `CCc1nnc(CN2CCc3cnc(C)nc3C2)o1` it is -4.04%; for `CC(NC(=O)c1cccs1)C(=O)Nc1cccnc1N1CCCCC1` (configuration not stated) it is -8.94%.
The figure for `COc1ccccc1C(=O)N1CCC(Nc2ccc(C)nn2)CC1` is -4.05%; for `CN(Cc1cccc(C(N)=O)c1)CC1CCCN1c1cccnn1` (configuration not stated) it is -9.75%.
Take `CN1CC(C(=O)NCc2cccnc2-n2cccn2)CC1=O` (configuration not stated): the cytotoxicity at 10 µM is -6.18%.
`CCn1cnnc1C1CCN(C(=O)COc2ccc(Cl)cc2)CC1`: the cytotoxicity at 10 µM is -3.39%.
Consider `CC(C(=O)NCc1cccc(N2CC=CC2)c1)n1cccn1` (configuration not stated), for which the cytotoxicity at 10 µM was -5.07%.
Turning to `CNC(=O)[C@@H](c1ccccc1OC)N1CCC[C@H]1C(=O)N1CCC1`, the cytotoxicity at 10 µM was 1.44%.
Take `CN(C)CCN1C(=O)CCC12CCCN(C(=O)c1cccnc1)CC2` (configuration not stated): the cytotoxicity at 10 µM is -6.78%.
`Cc1ccc2c(n1)N(CC1CC1)CCN(C(=O)c1ccncc1F)C2`: the cytotoxicity at 10 µM is -0.182%.
As for `Cc1cc(C(=O)N2CCC3(CC2)CC(c2cccnc2)C(=O)N3C)no1` (configuration not stated), the cytotoxicity at 10 µM stood at 1.48%.
Consider `CC1c2ncc(COc3cccnc3)n2CCN1C(=O)Cc1ccco1` (configuration not stated), for which the cytotoxicity at 10 µM is -5.13%.
For `COC1COC2(CCN(c3ccc(C#N)cc3)CC2)C1` (configuration not stated), the cytotoxicity at 10 µM was -79.6%.
As for `CCN(C)c1ncnc2c1CCN(Cc1nccs1)CC2`, the cytotoxicity at 10 µM was -2.46%.
Take `O=c1ccc2c([nH]1)CCC(NCc1ccc3c(c1)OCO3)C2` (configuration not stated): the cytotoxicity at 10 µM came out at 6.69%.
For `O=C(c1ccccn1)N1C[C@H]2CC[C@@H](C1)N(C(=O)CCC1CCCC1)C2`, the cytotoxicity at 10 µM was 3.07%.
